According to PMC10527948 (European journal of pharmacology, 2023):

How the values were obtained:
[1] = target: T1, membrane-bound ecto-5`-nucleotidase/CD73 (Rattus norvegicus, UniProt P21588); experiment: Ecto-5`-nucleotidase/CD73 enzyme assay; format: biochemical; conditions: for IC50: Dixon linearization, control primary astrocytes, 1.0 mM AMP; for % inhibition at indicated concentration: value in brackets in the Ki column, concentration not given
T1 sequence (P21588 29-576): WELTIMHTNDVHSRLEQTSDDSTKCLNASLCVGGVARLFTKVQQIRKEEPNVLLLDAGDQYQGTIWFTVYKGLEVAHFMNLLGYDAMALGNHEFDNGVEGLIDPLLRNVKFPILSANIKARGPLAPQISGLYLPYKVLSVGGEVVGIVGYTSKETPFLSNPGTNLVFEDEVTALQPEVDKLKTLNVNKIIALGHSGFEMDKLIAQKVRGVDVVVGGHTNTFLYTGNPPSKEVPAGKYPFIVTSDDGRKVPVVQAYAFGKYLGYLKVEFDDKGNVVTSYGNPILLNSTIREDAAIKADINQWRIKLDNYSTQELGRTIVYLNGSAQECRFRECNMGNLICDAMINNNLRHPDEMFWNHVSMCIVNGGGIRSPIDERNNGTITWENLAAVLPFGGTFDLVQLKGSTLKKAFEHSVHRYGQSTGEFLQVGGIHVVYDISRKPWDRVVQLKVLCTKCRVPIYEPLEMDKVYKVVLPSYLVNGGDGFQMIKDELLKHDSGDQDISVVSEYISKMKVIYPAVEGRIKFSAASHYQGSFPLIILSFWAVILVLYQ
Summary of the method: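 Confluent primary cortical astrocytes from 1-day-old male Wistar rat pups, washed in phosphate-free HEPES/bicarbonate saline, pH 7.4. 15 min preincubation with inhibitor (in water, 1×10−9 to 1×10−3 M); 1.0 mM AMP solution added, 30 min at 37°C; stopped with cold perchloric acid. Pi by malachite green at 620 nm, normalised to BCA protein.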

[2] = tested on: primary astrocytes; experiment: Cell proliferation by double Ki67/DAPI fluorescence staining; format: cell-based, rat; conditions: 24 hours
[3] = tested on: primary astrocytes; experiment: Morphometric analysis of GFAP-immunostained astrocytes; format: cell-based, rat; conditions: 24 hours
Summary of the method: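 Astrocytes on PLL-coated coverslips treated with inhibitor for 24 h, then prefixed in 4% PFA and blocked in 5% BSA. Stained with rabbit anti-GFAP (1:500), Alexa-555 secondary, and DAPI. Confocal images analysed in ImageJ for cell area and shape descriptors. Mean ± SE from ≥ 22 cells in 3 random fields, ≥ 2 cultures.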

[4] = target: T2, CD73 in reactive astrocytes (Rattus norvegicus, UniProt P21588); experiment: CD73 enzyme assay in reactive astrocytes stimulated with TNFα or IL-1β; format: biochemical
T2 sequence (P21588 29-576): T1 sequence (P21588 29-576)
Summary of the method: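 Rat primary astrocytes exposed to TNF-α or IL-1β for 24 h, then assayed for AMP hydrolysis (Pi release by malachite green, per mg protein per min). Inhibitor tested at a single 50 μM concentration, or as a 1–250 μM series in cells given 0.1 μg/ml IL-1β. The series was fitted to a four-parameter sigmoid.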

[5] = tested on: primary astrocytes; experiment: MTT assay of cell metabolic activity; format: cell-based, rat
[6] = tested on: primary astrocytes; experiment: Scratch wound migration assay; format: cell-based, rat; conditions: 1–100 μM; 8 and 24 hours
[7] = tested on: C3; experiment: qRT-PCR of inflammatory gene expression in cytokine-treated astrocytes; format: cell-based, rat; conditions: 100 ng/ml cytokine, 24 hours
Summary of the method: (§1)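 Confluent rat primary astrocytes in 6-well plates treated with 100 ng/ml TNF-α or IL-1β for 24 h. Total RNA extracted with TRIzol, purity checked by OD260/280, then reverse-transcribed. Gene-specific primers used with Gapdh as internal control; quantified by the 2−ΔCt method, n = 3 separate determinations.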

[8] = tested on: Lcn; experiment: as above; format: cell-based, rat; conditions: 100 ng/ml cytokine, 24 hours
Summary of the method: as §1

[9] = tested on: Nt5e; experiment: qRT-PCR of gene expression in cytokine-treated astrocytes; format: cell-based, rat; conditions: 100 ng/ml cytokine, 24 hours
Summary of the method: as §1

| Molecule | IC50 [1] | % inhibition at indicated concentration [1] | Area (μm^2) ([3]; 100 μM) | Aspect ratio ([3]; 100 μM) | Circularity ([3]; 100 μM) | Roundness ([3]; 100 μM) | Solidity ([3]; 100 μM) | C3 mRNA abundance (fold-increase in respect to non-stimulated control) [7] | Lcn mRNA abundance (fold-increase in respect to non-stimulated control) [8] | further results |
| --- | --- | --- | --- | --- | --- | --- | --- | --- | --- | --- |
| Nc1ncnc2c1ncn2[C@@H]1O[C@H](COP(=O)(O)CP(=O)(O)O)[C@@H](O)[C@H]1O [APCP, 5’-(α,β-methylene)diphosphate adenosine, reference compound] | 2630 ± 1760 nM | 18.6% | 3181.9 ± 607.2 μm^2 | 2.2 ± 0.2 | 0.49 ± 0.03 | 0.54 ± 0.07 | 0.75 ± 0.04 |  |  | Ki ([1]; Cheng-Prusoff equation, Km for rat CD73 53.0 ± 4.1 μM): 132 ± 89 nM; effect on proliferation rate (Ki67+/DAPI+) ([2]; indicated concentrations): no apparent effect |
| Cn1c(=O)n([C@@H]2O[C@H](COP(=O)(O)CP(=O)(O)O)[C@@H](O)[C@H]2O)cc/c1=N\OCc1ccc(Cl)cc1 [MRS4598] | 110 ± 80 nM | 53.4% | 1861.8 ± 137.5 ^* μm^2 | 2.7 ± 0.2 | 0.43 ± 0.03 | 0.42 ± 0.04 | 0.77 ± 0.02 |  |  | inhibition of CD73 activity at 1×10^−3 M ([1]; 1×10^−3 M inhibitor): complete inhibition; effect on CD73 catalytic activity in reactive astrocytes ([4]; 50 μM, cells treated with TNFα or IL-1β for 24 hours): decreased the catalytic activity of CD73; IC50 ([4]; astrocytes stimulated with 0.1 μg/ml IL-1β, 1–250 μM): 5 ± 0.26 µM; effect on formazan formation (MTT) ([5]; 1 μM, 24 hours): no effect; reduction of formazan formation (MTT) ([5]; concentrations above 10 μM, 24 hours, no apparent concentration dependence): 40%; cytotoxic effects on primary astrocytes ([5]; concentrations as low as 1 μM): negligible cytotoxic effects; effect on proliferation rate (Ki67+/DAPI+) ([2]; 50 μM and 100 μM, vs control (~22%), p < 0.05): modest but significant decrease; Area (μm^2) ([3]; 10 μM): 3619.4 ± 552.5 μm^2; Aspect ratio ([3]; 10 μM): 2.3 ± 0.2; Circularity ([3]; 10 μM): 0.55 ± 0.06; Roundness ([3]; 10 μM): 0.47 ± 0.04; Solidity ([3]; 10 μM): 0.84 ± 0.04; effect on astrocyte migration velocity (wound closure) [6]: did not affect migration velocity of astrocytes, except at the highest tested concentration of 100 μM |
| IL-1β: proinflammatory cytokine used to induce the reactive astrocyte phenotype |  |  |  |  |  |  |  | 3.13 ± 0.69 fold-increase | 24.22 ± 6.21 fold-increase |  |
| TNFα |  |  |  |  |  |  |  | 4.65 ± 2.29 fold-increase | 49.04 ± 3.34 fold-increase | Nt5e mRNA abundance (fold-increase in respect to non-stimulated control) [9]: 2.49 ± 0.33 fold-increase |
